SENP7 block: SENP7 protease inhibition | inhibition, % at 5 µM | recombinant SENP7, Z-RLRGG-aminoluciferin luminescence, 40 min | 330,000 compounds, 1.5% hits;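 active = inhibition above about 50% at the single test dose, limit read from the data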;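 also: plate controls were DMSO with enzyme for no effect and no enzyme buffer wells for full effect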
Target sequence (Q9BQF6 706-1050 limits assumed): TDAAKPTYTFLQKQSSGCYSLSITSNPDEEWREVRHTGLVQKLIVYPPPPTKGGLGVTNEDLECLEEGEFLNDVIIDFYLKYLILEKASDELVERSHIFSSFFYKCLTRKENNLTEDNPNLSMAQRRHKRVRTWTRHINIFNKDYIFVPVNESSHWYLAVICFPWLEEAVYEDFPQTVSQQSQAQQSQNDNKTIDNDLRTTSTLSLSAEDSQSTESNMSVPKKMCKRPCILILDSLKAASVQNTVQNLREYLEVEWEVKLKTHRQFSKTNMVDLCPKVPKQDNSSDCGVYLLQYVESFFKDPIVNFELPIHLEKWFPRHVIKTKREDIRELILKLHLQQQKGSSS
SENP6 inh: SENP6 protease inhibition; Recombinant SENP6 catalytic domain, aminoluciferin luminescence; inhibition, % at 10 µM; 330,000 compounds, 1.8% hits;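 active = inhibition above about 50% at the single tested dose, limit read from the data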;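 also: plate controls were DMSO wells with enzyme for no effect and DMSO wells lacking enzyme for full effect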
SENP8 block-1: inhibitors of human SENP8 protease. inhibition, % at 20 µM. recombinant SENP8, Nedd8 substrate fluorescence. Q96LD8. AID 602440. 360,000 compounds, 0.64% hits; in the data active = inhibition mostly above about 40%, no sharp cut-off; inactive = mostly below about 27%
Target sequence (Q96LD8 whole entry, looked up): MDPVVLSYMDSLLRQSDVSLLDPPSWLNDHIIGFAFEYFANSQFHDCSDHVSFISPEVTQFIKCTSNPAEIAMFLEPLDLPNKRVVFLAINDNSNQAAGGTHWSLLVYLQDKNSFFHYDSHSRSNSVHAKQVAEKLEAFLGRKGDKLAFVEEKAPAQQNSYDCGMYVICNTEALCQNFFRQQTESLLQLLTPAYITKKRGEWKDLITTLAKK
SENP1 inh: blocks the human SENP1 SUMO protease catalytic domain; Q9P0U3; 360,000 compounds, 0.21% hits; inhibition, % at 10 µM; recombinant SENP1 catalytic domain, CyPet-SUMO1-YPet FRET cleavage;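 active = inhibition at least 30% at 10 µM, raw YFP signal under a set limit, fluorescence ratio 0.5 to 1.5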;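 also: 0% = enzyme with DMSO and 100% = no enzyme wells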
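System: Recombinant human SENP1 catalytic domain, His6-tagged | Incubation: Enzyme reaction for 50 min at room temperature, dark | Medium: Tris pH 8 with BME, BSA, NP40 and catalase | Also added: 25 nM SUMO1 FRET substrate | Compound: 10 µM single point, 0.5% DMSO | Measured by: FRET fluorescence in CFP and YFP emission channels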
SENP8 block-2: SENP8 protease inhibition; inhibition, % at 10 µM; 330,000 compounds, 1.2% hits; Q96LD8; purified SENP8, Z-RLRGG-aminoluciferin cleavage, luminescence; AID 2540; in the data active = inhibition above about 50%
Apaf-1 inh: inhibitors of human Apaf-1 apoptosome | 330,000 compounds, 0.71% hits | inhibition, % at 20 µM | reconstituted apoptosome caspase-3 activity, DEVD-Rh110 fluorescence | O14727; active = inhibition of at least 40% at 20 µM;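 also: plate controls were DMSO wells for no effect and DEVD-CHO caspase inhibitor wells for full effect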
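Material: reconstituted apoptosome with Apaf-1, cytochrome c, caspase-9, procaspase-3, dATP / Buffer or medium: pH 7.5 Hepes buffer with CHAPS, BSA, DTT / Also added: cytochrome c with DEVD-Rh110 / Schedule: compound with Apaf-1, dATP, procaspase-3 30 min, then 50 min reaction, room temperature / Technique: rhodamine 110 fluorescence at Ex 480/Em 540 nm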
SENP8 conf: human SENP8 inhibition, confirmed | AID 488912 | shares compounds with SENP7 block | 6,200 compounds, 40% hits | inhibition, % at 12.5 µM | Recombinant SENP8, Z-RLRGG-aminoluciferin luminescence, 60 min;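 active = mean inhibition across replicates above about 50%, limit read from the data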
SENP6 confirm: confirmation of human SENP6 protease inhibitors; 6,200 compounds, 58% hits; inhibition, % at 12.5 µM; shares compounds with SENP7 block; recombinant SENP6, Z-RLRGG-aminoluciferin luminescence
SENP7 conf: confirmation of human SENP7 protease inhibitors | inhibition, % at 12.5 µM | recombinant SENP7, Z-RLRGG-aminoluciferin luminescence, 40 min | shares compounds with SENP7 block | 6,200 compounds, 69% hits
Casp3 select: caspase-3 inhibition (SENP selectivity assay); inhibition, % at 12.5 µM; 6,200 compounds, 60% hits; AID 488918; purified caspase-3, Z-DEVD-aminoluciferin luminescence, 60 min; shares compounds with SENP7 block;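 active = mean inhibition above about 50%, limit read from the data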;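 also: plate controls were enzyme with DMSO for no effect and wells without caspase-3 for full effect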
Luc interf: interferes with luciferase luminescence in SENP counter-screen; shares compounds with SENP7 block; Pre-incubated SENP8/Z-RLRGG-aminoluciferin, luciferase luminescence interference; inhibition, % at 12.5 µM; 6,200 compounds, 39% hits;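 active = mean inhibition above about 50% when retested at one dose, limit read from the data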;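 also: plate controls were DMSO wells with completed reaction for no effect and substrate without enzyme for full effect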
* = called active by the depositor. Rows were chosen to be rich in hits. Some 2.9% of all compounds tested hit in one or more screens of this group.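 The calls were made as follows, unless noted: active = mean inhibition above about 50% in the one-dose retest (limit read from the data); inactive = the rest.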

Screening CCC(CC)C(=O)N(C)c1c(C)nc2c(OCCOc3ccccc3)cccn12 returned SENP8 block-1 -2 and SENP1 inh -2.
COc1ccc(-c2oc3cccnc3c2/C=C/c2ccc(OC)c(OC)c2)cc1 was read as SENP7 block 1, SENP6 inh 15, SENP8 block-1 inactive, SENP1 inh -75, SENP8 block-2 -9 and Apaf-1 inh 15.
For O=C(Nc1nc(COc2ccccc2)cs1)C1CCC1 the results were SENP7 block 10, SENP6 inh 54*, SENP8 block-1 12, SENP1 inh 2, SENP8 block-2 1, Apaf-1 inh 11, SENP8 conf -28, SENP6 confirm -20, SENP7 conf -11, Casp3 select -7 and Luc interf -3.
Screening Cc1ccnc(NC(=O)Nc2ccc(F)cc2)c1 returned SENP7 block 42, SENP6 inh 71*, SENP8 block-1 20, SENP1 inh 0, SENP8 block-2 30, Apaf-1 inh 7, SENP8 conf 17, SENP6 confirm 31, SENP7 conf 42, Casp3 select 22 and Luc interf 3.
`COC(=O)[C@H](C)N(Cc1ccc(Cl)c(Cl)c1)S(=O)(=O)CCN1CCCC1` gave SENP7 block -2, SENP8 block-1 12, SENP1 inh -1 and Apaf-1 inh 13.
Screening COc1ccc(C(=O)c2cc3ccc(O)cc3oc2=O)cc1 returned SENP7 block 97*, SENP6 inh 100*, SENP8 block-1 -275, SENP1 inh -31, SENP8 block-2 95*, Apaf-1 inh -20, SENP8 conf 96*, SENP6 confirm 97*, SENP7 conf 102*, Casp3 select 98* and Luc interf 95*.
CC(C)(C)c1ccc2c(c1)C(=O)c1ccccc1C2=O was read as SENP7 block 96*, SENP6 inh 96*, SENP8 block-1 19, SENP1 inh 3, SENP8 block-2 66*, Apaf-1 inh 17, SENP8 conf -2, SENP6 confirm 59*, SENP7 conf 82*, Casp3 select 44 and Luc interf 44.
Screening O=C(NCc1ccccc1)c1cnc(Cc2c[nH]c3ccccc23)c(I)c1 returned SENP8 block-1 6 and SENP1 inh 5.
For CCCCc1ccc(-c2ccc(C)cc2O)nc1 the results were SENP7 block 72*, SENP6 inh 14, SENP8 block-1 27, SENP1 inh -1, SENP8 block-2 53*, Apaf-1 inh 11, SENP8 conf 19, SENP6 confirm 30, SENP7 conf 30, Casp3 select 42 and Luc interf 18.
`O=C(NCc1cccs1)c1cc(S(=O)(=O)N2CCOCC2)c(Cl)cc1Cl` gave SENP7 block -3, SENP6 inh -10, SENP8 block-1 7, SENP1 inh 0, SENP8 block-2 5 and Apaf-1 inh -3.
`c1ccc(N2CC3CCc4ccccc4C3=N2)cc1` (stereo unspecified) gave SENP7 block 59*, SENP6 inh 57*, SENP8 block-1 -384, SENP1 inh -33, SENP8 block-2 35, Apaf-1 inh 0, SENP8 conf 37, SENP6 confirm 51*, SENP7 conf 72*, Casp3 select 42 and Luc interf 29.
Screening CSc1nc2ccc(NC(=O)c3ccc(F)c(F)c3)cc2s1 returned SENP7 block 74*, SENP6 inh 56*, SENP8 block-1 -20, SENP1 inh -3, SENP8 block-2 45, Apaf-1 inh 4, SENP8 conf 20, SENP6 confirm 44, SENP7 conf 28, Casp3 select 23 and Luc interf 8.
For CCc1ccc(CCC(=O)Nc2nccs2)o1 the results were SENP7 block 3, SENP6 inh 4, SENP8 block-1 7, SENP1 inh -1, SENP8 block-2 0 and Apaf-1 inh 1.
`Cc1ccccc1NC(=O)c1cc2ccccc2o1` gave SENP7 block 71*, SENP6 inh 85*, SENP8 block-1 -18, SENP1 inh 1, SENP8 block-2 67*, Apaf-1 inh -10, SENP8 conf 71*, SENP6 confirm 70*, SENP7 conf 92*, Casp3 select 85* and Luc interf 79*.
`COc1ccccc1N1CCN(C(=O)CC(NC(=O)c2ccccc2Cl)c2ccccc2)CC1` (stereo unspecified) gave SENP7 block -4, SENP6 inh -12, SENP8 block-1 9, SENP1 inh -2, SENP8 block-2 0 and Apaf-1 inh 6.
`COc1cc2nc(CN3CCN(S(=O)(=O)c4ccccc4[N+](=O)[O-])CC3)[nH]c(=O)c2cc1OC` gave SENP8 block-1 -9 and SENP1 inh 3.
Screening O=C(Oc1ccc(-c2cn3c(n2)SCC3)cc1)c1ccccc1 returned SENP7 block 71*, SENP6 inh 40, SENP8 block-1 26, SENP1 inh 2, SENP8 block-2 0, Apaf-1 inh 2, SENP8 conf 12, SENP6 confirm 22, SENP7 conf 16, Casp3 select 51* and Luc interf 26.
CSCCC(NC(=O)OC(C)(C)C)C(=O)Oc1ccc2c(=O)c(-c3ccc4c(c3)OCCO4)coc2c1 (stereo unspecified) was read as SENP7 block 48, SENP6 inh 62*, SENP8 block-1 -208, SENP1 inh -4, SENP8 block-2 33, Apaf-1 inh 2, SENP8 conf 14, SENP6 confirm 18, SENP7 conf 58*, Casp3 select 76* and Luc interf 13.
Screening COc1ccc(-c2csc(Nc3ncccc3C)n2)cc1 returned SENP7 block 93*, SENP6 inh 100*, SENP8 block-1 11, SENP1 inh 1, SENP8 block-2 92*, Apaf-1 inh 13, SENP8 conf 95*, SENP6 confirm 97*, SENP7 conf 102*, Casp3 select 87* and Luc interf 92*.
